Assay results as given in ChEMBL document CHEMBL4819122, “Novel 4-(piperazin-1-yl)quinolin-2(1H)-one bearing thiazoles with antiproliferative activity through VEGFR-2-TK inhibition” (Bioorg Med Chem, 2021).
pIC50: −log10 of the molar value. The source made the active and inactive calls. The calls are words filed in the database; no cut-off is given here.

Tests used:
[1] = tested on: M14; test: Cytotoxicity against human M14 assessed as growth inhibition at 10 uM by NCI protocol relative to control; assay type: functional; settings: read-out: GI
Outline: (§1)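 Run by NCI as a single-dose screen at 10 μM across the sixty-cell-line panel, which covers nine human tumour tissue types. The read-out is percent growth inhibition of treated cells relative to untreated cells.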

[2] = tested on: OVCAR-3; test: Cytotoxicity against human OVCAR-3 assessed as growth inhibition at 10 uM by NCI protocol relative to control; assay type: functional; settings: read-out: GI; outline: as §1
[3] = tested on: SW-620; test: Cytotoxicity against human SW-620 assessed as growth inhibition at 10 uM by NCI protocol relative to control; assay type: functional; settings: read-out: GI
Outline: (§2)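 Run by the NCI under its standard protocol: one dose of 10 μM against a sixty-line panel from nine human tumour tissues. Result given as percent growth inhibition of treated cells relative to untreated cells.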

[4] = tested on: MDA-MB-435; test: Cytotoxicity against human MDA-MB-435 assessed as growth inhibition at 10 uM by NCI protocol relative to control; assay type: functional, cell-based; outline: as §1
[5] = tested on: UO-31; test: Cytotoxicity against human UO31 assessed as growth inhibition at 10 uM by NCI protocol relative to control; assay type: functional; settings: read-out: GI; outline: as §2
[6] = tested on: HCT-15; test: Cytotoxicity against human HCT-15 assessed as growth inhibition at 10 uM by NCI protocol relative to control; assay type: functional; settings: read-out: GI; outline: as §1
[7] = tested on: Malme-3M; test: Cytotoxicity against human MALME-3M assessed as growth inhibition at 10 uM by NCI protocol relative to control; assay type: functional; settings: read-out: GI; outline: as §1
[8] = tested on: EKVX; test: Cytotoxicity against human EKVX assessed as growth inhibition at 10 uM by NCI protocol relative to control; assay type: functional; settings: read-out: GI; outline: as §1
[9] = tested on: HCC 2998; test: Cytotoxicity against human HCC-2998 assessed as growth inhibition at 10 uM by NCI protocol relative to control; assay type: functional; settings: read-out: GI; outline: as §1
[10] = tested on: BT-549; test: Cytotoxicity against human BT-549 assessed as growth inhibition at 10 uM by NCI protocol relative to control; assay type: functional; settings: read-out: GI; outline: as §1
[11] = tested on: SNB-19; test: Cytotoxicity against human SNB-19 assessed as growth inhibition at 10 uM by NCI protocol relative to control; assay type: functional; settings: read-out: GI; outline: as §2
[12] = tested on: SK-OV-3; test: Cytotoxicity against human SK-OV-3 assessed as growth inhibition at 10 uM by NCI protocol relative to control; assay type: functional; settings: read-out: GI; outline: as §1
[13] = tested on: OVCAR-8; test: Cytotoxicity against human OVCAR-8 assessed as growth inhibition at 10 uM by NCI protocol relative to control; assay type: functional; settings: read-out: GI; outline: as §1
[14] = tested on: 786-0; test: Cytotoxicity against human 786-0 assessed as growth inhibition at 10 uM by NCI protocol relative to control; assay type: functional; settings: read-out: GI; outline: as §1
[15] = tested on: T47D; test: Cytotoxicity against human T47D cells assessed as reduction in cell viability after 3 hrs by MTT assay
[16] = tested on: A498; test: Cytotoxicity against human A498 assessed as growth inhibition at 10 uM by NCI protocol relative to control; assay type: functional; settings: read-out: GI; outline: as §1
[17] = tested on: UACC-257; test: Cytotoxicity against human UACC-257 assessed as growth inhibition at 10 uM by NCI protocol relative to control; assay type: functional; settings: read-out: GI; outline: as §2
[18] = tested on: U-251; test: Cytotoxicity against human U251 assessed as growth inhibition at 10 uM by NCI protocol relative to control; assay type: functional; settings: read-out: GI; outline: as §2
[19] = tested on: K562; test: Cytotoxicity against human K-562 assessed as growth inhibition at 10 uM by NCI protocol relative to control; assay type: functional; settings: read-out: GI; outline: as §1
[20] = tested on: OVCAR-4; test: Cytotoxicity against human OVCAR-4 assessed as growth inhibition at 10 uM by NCI protocol relative to control; assay type: functional; settings: read-out: GI; outline: as §1
[21] = tested on: NCI-H226; test: Cytotoxicity against human NCI-H226 assessed as growth inhibition at 10 uM by NCI protocol relative to control; assay type: functional; settings: read-out: GI; outline: as §1
[22] = tested on: NCI-H522; test: Cytotoxicity against human NCI-H522 assessed as growth inhibition at 10 uM by NCI protocol relative to control; assay type: functional; settings: read-out: GI; outline: as §1
[23] = tested on: MDA-MB-468; test: Cytotoxicity against human MDA-MB-468 assessed as growth inhibition at 10 uM by NCI protocol relative to control; assay type: functional; settings: read-out: GI; outline: as §1
[24] = tested on: SF-295; test: Cytotoxicity against human SF-295 assessed as growth inhibition at 10 uM by NCI protocol relative to control; assay type: functional; settings: read-out: GI; outline: as §1
[25] = tested on: KM12; test: Cytotoxicity against human KM12 assessed as growth inhibition at 10 uM by NCI protocol relative to control; assay type: functional; settings: read-out: GI; outline: as §1
[26] = tested on: COLO 205; test: Cytotoxicity against human COLO 205 assessed as growth inhibition at 10 uM by NCI protocol relative to control; assay type: functional; settings: read-out: GI; outline: as §1
[27] = tested on: CAKI-1; test: Cytotoxicity against human Caki1 assessed as growth inhibition at 10 uM by NCI protocol relative to control; assay type: functional; settings: read-out: GI; outline: as §1
[28] = tested on: SNB-75; test: Cytotoxicity against human SNB-75 assessed as growth inhibition at 10 uM by NCI protocol relative to control; assay type: functional; settings: read-out: GI; outline: as §2
[29] = tested on: TK-10; test: Cytotoxicity against human TK-10 assessed as growth inhibition at 10 uM by NCI protocol relative to control; assay type: functional; settings: read-out: GI; outline: as §2
[30] = tested on: NCI-H460; test: Cytotoxicity against human NCI-H460 assessed as growth inhibition at 10 uM by NCI protocol relative to control; assay type: functional; settings: read-out: GI; outline: as §1
[31] = tested on: A549; test: Cytotoxicity against human A549 assessed as growth inhibition at 10 uM by NCI protocol relative to control; assay type: functional; settings: read-out: GI; outline: as §1
[32] = tested on: ACHN; test: Cytotoxicity against human ACHN assessed as growth inhibition at 10 uM by NCI protocol relative to control; assay type: functional; settings: read-out: GI; outline: as §1
[33] = tested on: NCI/ADR-RES; test: Cytotoxicity against human NCl/ADR-RES assessed as growth inhibition at 10 uM by NCI protocol relative to control; assay type: functional; settings: read-out: GI; outline: as §1
[34] = tested on: RXF 393; test: Cytotoxicity against human RXF 393 assessed as growth inhibition at 10 uM by NCI protocol relative to control; assay type: functional; settings: read-out: GI; outline: as §1
[35] = tested on: CCRF-CEM; test: Cytotoxicity against human CCRF-CEM assessed as growth inhibition at 10 uM by NCI protocol relative to control; assay type: functional; settings: read-out: GI; outline: as §1
[36] = tested on: IGROV-1; test: Cytotoxicity against human IGROVI assessed as growth inhibition at 10 uM by NCI protocol relative to control; assay type: functional; settings: read-out: GI; outline: as §1
[37] = tested on: DU-145; test: Cytotoxicity against human DU-145 assessed as growth inhibition at 10 uM by NCI protocol relative to control; assay type: functional; settings: read-out: GI; outline: as §1
[38] = tested on: SN12C; test: Cytotoxicity against human SN12C assessed as growth inhibition at 10 uM by NCI protocol relative to control; assay type: functional; settings: read-out: GI; outline: as §2
[39] = tested on: SF-539; test: Cytotoxicity against human […] assessed as growth inhibition at 10 uM by NCI protocol relative to control; assay type: functional; settings: read-out: GI; outline: as §1
[40] = tested on: NCI-H23; test: Cytotoxicity against human NCI-H23 assessed as growth inhibition at 10 uM by NCI protocol relative to control; assay type: functional; settings: read-out: GI; outline: as §1
[41] = tested on: SK-MEL-28; test: Cytotoxicity against human SK-MEL-28 assessed as growth inhibition at 10 uM by NCI protocol relative to control; assay type: functional; settings: read-out: GI; outline: as §1
[42] = tested on: HL-60; test: Cytotoxicity against human HL60 assessed as growth inhibition at 10 uM by NCI protocol relative to control; assay type: functional; settings: read-out: GI; outline: as §1

SMILES: O=C(CN1CCN(c2cc(=O)[nH]c3ccc(F)cc23)CC1)Nc1nc(-c2ccc(Cl)cc2)cs1
- inhibition of growth at 10 µM [1]: 30.6%
- inhibition of growth at 10 µM [2]: 16.9%
- inhibition of growth at 10 µM [3]: 41.2%
- growth inhibition (GI) [4]: inactive
- inhibition of growth at 10 µM [5]: 38%
- inhibition of growth at 10 µM [6]: 34.9%
- inhibition of growth at 10 µM [7]: 43.3%
- inhibition of growth at 10 µM [8]: 43.3%
- inhibition of growth at 10 µM [9]: 30.9%
- inhibition of growth at 10 µM [10]: 27.5%
- inhibition of growth at 10 µM [11]: 30.8%
- inhibition of growth at 10 µM [12]: 11.9%
- inhibition of growth at 10 µM [13]: 24%
- inhibition of growth at 10 µM [14]: 32.8%
- pIC50 [15]: 5.56
- inhibition of growth at 10 µM [16]: 60.5%
- inhibition of growth at 10 µM [17]: 31.3%
- inhibition of growth at 10 µM [18]: 37.3%
- inhibition of growth at 10 µM [19]: 44.8%
- inhibition of growth at 10 µM [20]: 39.1%
- inhibition of growth at 10 µM [21]: 12.6%
- inhibition of growth at 10 µM [22]: 25.9%
- inhibition of growth at 10 µM [23]: 51.4%
- inhibition of growth at 10 µM [24]: 20.4%
- inhibition of growth at 10 µM [25]: 30.1%
- inhibition of growth at 10 µM [26]: 14.5%
- inhibition of growth at 10 µM [27]: 55.5%
- inhibition of growth at 10 µM [28]: 46.2%
- inhibition of growth at 10 µM [29]: 34.3%
- inhibition of growth at 10 µM [30]: 18.1%
- inhibition of growth at 10 µM [31]: 44.4%
- inhibition of growth at 10 µM [32]: 38.5%
- inhibition of growth at 10 µM [33]: 41.9%
- inhibition of growth at 10 µM [34]: 37.6%
- inhibition of growth at 10 µM [35]: 33.3%
- inhibition of growth at 10 µM [36]: 50.8%
- inhibition of growth at 10 µM [37]: 41.1%
- inhibition of growth at 10 µM [38]: 36.2%
- inhibition of growth at 10 µM [39]: 30.5%
- inhibition of growth at 10 µM [40]: 28.8%
- inhibition of growth at 10 µM [41]: 17.3%
- inhibition of growth at 10 µM [42]: 38.3%
